Activity calls are given as the source filed them. The rule behind the calls is not given here.
What was measured:
[1] = test system: Klebsiella pneumoniae; test: Potentiation of colistin-induced antimicrobial activity against Klebsiella pneumoniae isolate B9 after 16 hrs in presence of 0.01% triton X-100 by broth microdilution assay; type: functional, organism-based
[2] = test system: Acinetobacter baumannii; test: Potentiation of colistin-induced antimicrobial activity against Acinetobacter baumannii isolate 3941 after 16 hrs by broth microdilution assay; type: functional, organism-based
Procedure, shortened: (§1)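 Analogue at a fixed 60 μM unless otherwise noted, combined with colistin against the Gram-negative strain. Potentiation is read as the fold reduction in colistin MIC relative to colistin alone. A. baumannii 3941/4106 and K. pneumoniae C3/B9 are primary clinical isolates with genomically encoded colistin resistance.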

[3] = test system: Staphylococcus aureus; test: Antibacterial activity against methicillin-resistant Staphylococcus aureus ATCC 43300 after 16 hrs by broth microdilution assay; type: functional; conditions: ATCC 43300, 16 h
[4] = test system: Acinetobacter baumannii; test: Antibacterial activity against Acinetobacter baumannii isolate 4106 after 16 hrs by broth microdilution assay; type: organism-based
[5] = test system: Klebsiella pneumoniae; test: Antibacterial activity against Klebsiella pneumoniae isolate B9 after 16 hrs by broth microdilution assay; conditions: in vivo
[6] = test system: Staphylococcus aureus; test: Antibiofilm activity against methicillin-resistant Staphylococcus aureus ATCC 43300 assessed induction of dispersion of preformed biofilm after 24 hrs by crystal violet staining based method; type: functional, organism-based; conditions: ATCC 43300, 24 h
[7] = test system: Staphylococcus aureus; test: Antibacterial activity against methicillin-resistant Staphylococcus aureus ATCC 1556 after 16 hrs by broth microdilution assay; type: functional; conditions: ATCC 1556, 16 h
[8] = test system: Acinetobacter baumannii; test: Antibacterial activity against Acinetobacter baumannii ATCC 17978 expressing mcr1 gene after 16 hrs by broth microdilution assay; type: organism-based; conditions: in vitro
[9] = test system: Klebsiella pneumoniae; test: Potentiation of colistin-induced antimicrobial activity against Klebsiella pneumoniae isolate C3 assessed as fold reduction in colistin MIC after 16 hrs by broth microdilution assay; type: functional; procedure, shortened: as §1
[10] = test system: Acinetobacter baumannii; test: Antibacterial activity against Acinetobacter baumannii isolate 5075 after 16 hrs by broth microdilution assay; type: organism-based
[11] = test system: Acinetobacter baumannii; test: Antibacterial activity against Acinetobacter baumannii ATCC 19606 after 16 hrs by broth microdilution assay; type: organism-based, ATCC 19606 = CIP 70.34 = JCM 6841
[12] = test system: Acinetobacter baumannii; test: Potentiation of colistin-induced antimicrobial activity against Acinetobacter baumannii isolate 4106 after 16 hrs in presence of 0.01% triton X-100 by broth microdilution assay; type: functional, organism-based
[13] = test system: Escherichia coli; test: Antibacterial activity against Escherichia coli ATCC 25922 after 16 hrs by broth microdilution assay; type: organism-based
[14] = test system: Staphylococcus aureus; test: Inhibition of biofilm formation in methicillin-resistant Staphylococcus aureus ATCC 43300 after 24 hrs by crystal violet staining based method; type: functional, organism-based; conditions: ATCC 43300, 24 h
Procedure, shortened: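 Read-out is the IC50, taken as the compound concentration that inhibits 50% of MRSA 43300 biofilm formation.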

[15] = test system: Klebsiella pneumoniae; test: Antibacterial activity against Klebsiella pneumoniae isolate C3 after 16 hrs by broth microdilution assay
[16] = test system: Acinetobacter baumannii; test: Antibacterial activity against Acinetobacter baumannii isolate 3941 after 16 hrs by broth microdilution assay; type: organism-based
[17] = test system: Staphylococcus aureus; test: Antibacterial activity against methicillin-resistant Staphylococcus aureus ATCC 6538 after 16 hrs by broth microdilution assay; type: functional; conditions: ATCC 6538, 16 h
[18] = test system: Acinetobacter baumannii; test: Antibacterial activity against Acinetobacter baumannii ATCC 17978 after 16 hrs by broth microdilution assay; type: organism-based
[19] = test system: Staphylococcus aureus; test: Antibiofilm activity against methicillin-resistant Staphylococcus aureus ATCC 43300 assessed as dispersion of preformed biofilm at 80 uM after 24 hrs by crystal violet staining based method relative to control; type: functional
[20] = test system: Staphylococcus aureus; test: Potentiation of vancomycin-induced antibacterial activity against methicillin-resistant Staphylococcus aureus ATCC 43300 assessed as dispersion of preformed biofilm after 24 hrs by crystal violet staining based method; type: functional, organism-based; conditions: ATCC 43300, 24 h
[21] = test system: Escherichia coli; test: Antibacterial activity against Escherichia coli ATCC 25922 expressing mcr1 gene after 16 hrs by broth microdilution assay; type: organism-based; conditions: in vitro
[22] = test system: Acinetobacter baumannii; test: Potentiation of colistin-induced antimicrobial activity against Acinetobacter baumannii ATCC 19606 assessed as fold reduction in colistin MIC after 16 hrs by broth microdilution assay; type: functional, ATCC 19606 = CIP 70.34 = JCM 6841; procedure, shortened: as §1
[23] = test system: Enterococcus faecium; test: Antibacterial activity against vancomycin-resistant Enterococcus faecium ATCC 51559 after 16 hrs by broth microdilution assay; type: functional; conditions: ATCC 51559, 16 h
[24] = test system: Acinetobacter baumannii; test: Potentiation of colistin-induced antimicrobial activity against Acinetobacter baumannii ATCC 17978 assessed as fold reduction in colistin MIC after 16 hrs by broth microdilution assay; type: functional; procedure, shortened: as §1
[25] = test system: Klebsiella pneumoniae; test: Antibacterial activity against Klebsiella pneumoniae ATCC 2146 expressing NDM1 gene after 16 hrs by broth microdilution assay; type: organism-based

Brc1ccc2[nH]cc(-c3ccnc(NCc4ccccc4)n3)c2c1.Cl
Activity [1]: inactive
Activity [2]: Active
MIC [3]: 6.25 µM
MIC [4]: > 200 µM
MIC [5]: > 200 µM
EC50 [6]: > 80 µM
MIC [7]: 6.25 µM
MIC [8]: > 200 µM
fold change (FC) [9]: 512
MIC [10]: > 200 µM
MIC [11]: > 200 µM
Activity [12]: inactive
MIC [13]: > 200 µM
IC50 [14]: 9.62 µM
MIC [15]: > 200 µM
MIC [16]: > 200 µM
MIC [17]: 6.25 µM
MIC [18]: > 200 µM
Activity [19]: 26.2%
EC50 [20]: > 80 µM
MIC [21]: > 200 µM
fold change (FC) [22]: 16
MIC [23]: 25 µM
fold change (FC) [24]: 16
MIC [25]: > 200 µM
